Results reported in ChEMBL document CHEMBL1128743, “Synthesis of tight binding inhibitors and their action on the proprotein-processing enzyme furin” (J Med Chem, 1995).

How the values were obtained:
Furin = Furin (Homo sapiens, UniProt P09958); assay: Inhibitory activity against furin
Serine protease 1 = Serine protease 1 (Homo sapiens, UniProt P07477); assay: Inhibitory activity against trypsin
Procedure, shortened: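 Trypsin was tested in the furin buffer: 100 mM HEPES pH 7.5, 0.5% Triton X-100, 1 mM CaCl2, 1 mM 2-mercaptoethanol.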

[1] = molecular target: Subtilisin Carlsberg (Bacillus licheniformis) (UniProt P00780); assay: Inhibitory activity against subtilism Carlsberg; No inhibition
Chain of Subtilisin Carlsberg (Bacillus licheniformis) (P00780 whole entry, looked up): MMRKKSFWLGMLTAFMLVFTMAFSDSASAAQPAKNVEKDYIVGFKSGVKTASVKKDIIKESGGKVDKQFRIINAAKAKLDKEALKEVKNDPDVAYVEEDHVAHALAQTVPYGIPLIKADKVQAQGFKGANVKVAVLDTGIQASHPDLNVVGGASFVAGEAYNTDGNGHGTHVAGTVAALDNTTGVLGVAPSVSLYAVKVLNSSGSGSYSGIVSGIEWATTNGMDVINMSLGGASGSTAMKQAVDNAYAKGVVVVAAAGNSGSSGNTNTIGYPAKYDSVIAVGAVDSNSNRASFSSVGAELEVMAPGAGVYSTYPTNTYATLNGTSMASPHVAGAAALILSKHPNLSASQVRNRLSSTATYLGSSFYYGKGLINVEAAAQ

Chain of Furin (P09958 whole entry): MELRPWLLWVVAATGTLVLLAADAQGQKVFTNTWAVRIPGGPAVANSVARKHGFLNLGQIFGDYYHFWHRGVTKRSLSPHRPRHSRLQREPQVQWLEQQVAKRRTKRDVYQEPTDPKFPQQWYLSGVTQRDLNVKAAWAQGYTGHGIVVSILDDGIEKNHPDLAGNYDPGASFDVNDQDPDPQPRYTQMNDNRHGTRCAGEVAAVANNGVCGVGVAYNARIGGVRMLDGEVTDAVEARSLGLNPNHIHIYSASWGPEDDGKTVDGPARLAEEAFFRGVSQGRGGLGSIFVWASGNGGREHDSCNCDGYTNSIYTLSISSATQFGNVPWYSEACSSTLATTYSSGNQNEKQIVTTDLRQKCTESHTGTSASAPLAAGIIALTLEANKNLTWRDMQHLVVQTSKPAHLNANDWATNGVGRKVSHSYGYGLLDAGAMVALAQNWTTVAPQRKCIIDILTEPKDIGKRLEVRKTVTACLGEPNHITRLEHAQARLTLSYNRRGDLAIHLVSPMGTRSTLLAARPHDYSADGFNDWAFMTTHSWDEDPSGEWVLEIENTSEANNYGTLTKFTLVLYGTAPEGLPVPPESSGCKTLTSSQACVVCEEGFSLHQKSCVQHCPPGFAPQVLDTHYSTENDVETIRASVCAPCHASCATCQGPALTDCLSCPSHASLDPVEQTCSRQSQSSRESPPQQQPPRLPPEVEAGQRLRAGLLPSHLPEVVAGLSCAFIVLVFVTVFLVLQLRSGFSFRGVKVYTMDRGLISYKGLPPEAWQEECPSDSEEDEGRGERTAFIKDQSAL
Chain of Serine protease 1 (P07477 whole entry): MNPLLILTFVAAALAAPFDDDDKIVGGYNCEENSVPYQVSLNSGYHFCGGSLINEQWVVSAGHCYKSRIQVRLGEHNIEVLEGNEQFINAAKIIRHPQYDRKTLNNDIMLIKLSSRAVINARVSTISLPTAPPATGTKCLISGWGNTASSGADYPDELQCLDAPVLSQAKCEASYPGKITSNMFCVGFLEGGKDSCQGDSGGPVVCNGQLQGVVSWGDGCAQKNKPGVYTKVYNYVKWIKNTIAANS

Ki (Furin) [nM]	Ki (Serine protease 1) [nM]	Ki [1]	SMILES
240			CCCCCCCCCCN[C@@H](CCCN=C(N)N)C(=O)N[C@H](C(=O)N[C@@H](CCCCN)C(=O)N[C@@H](CCCN=C(N)N)C(=O)CCC(=O)OC)C(C)C
26			CCCCCCCCCCN[C@@H](CCCN=C(N)N)C(=O)N[C@H](C(=O)N[C@@H](CCCCN)C(=O)N[C@H](CCCN=C(N)N)C(=O)CN[C@@H](C)C(=O)N[C@H](C(=O)NCC(N)=O)C(C)C)C(C)C

Continued, compound first:

SMILES	Ki (Furin) [nM]	Ki (Serine protease 1) [nM]	Ki [1]
CCCCCCCCCCN[C@@H](CCCN=C(N)N)C(=O)N[C@H](C(=O)N[C@@H](CCCCN)C(=O)N[C@@H](CCCN=C(N)N)C(=O)CN[C@@H](C)C(=O)N[C@H](C(=O)NCC(N)=O)C(C)C)C(C)C	3.4		
COC(=O)[C@@H](CC(C)C)NC(=O)CNC(=O)[C@H](NC(=O)CCC(=O)[C@H](CCCN=C(N)N)NC(=O)[C@H](CCCCN)NC(=O)[C@@H](NC(=O)[C@H](CCCN=C(N)N)NC(C)=O)C(C)C)C(C)C	350		
CCCCCCCCCCN[C@@H](CCCNC(=N)N)C(=O)N[C@H](C(=O)N[C@@H](CCCCN)C(=O)N[C@@H](CCCNC(=N)N)C(=O)CN[C@@H](C)C(=O)N[C@H](C(=O)NCC(=O)OC)C(C)C)C(C)C		1900	
CCCCCCCCCCN[C@@H](CCCN=C(N)N)C(=O)N[C@H](C(=O)N[C@@H](CCCCN)C(=O)N[C@@H](CCCN=C(N)N)C(=O)CCC(=O)N[C@@H](C(=O)NCC(=O)N[C@H](CC(C)C)C(=O)OC)C(C)C)C(C)C	330	20900	Not Active
